Reference: ChEMBL document CHEMBL1137442, “Synthesis and anticonvulsant evaluation of 4-(4-alkoxylphenyl)-3-ethyl-4H-1,2,4-triazoles as open-chain analogues of 7-alkoxyl-4,5-dihydro[1,2,4]triazolo[4,3-a]quinolines” (Bioorg Med Chem, 2007)
Calls of active or inactive are those of the source.

Assays:
[1] = Neurotoxicity in ip dosed C57B/6 mouse after 30 mins by rotarod test; format: toxicity, organism-based; details: in vivo
How it was run: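 Mice, groups of 10, given a range of ip doses to define 10–90% minimal neurotoxicity. At 30 min after dosing, each mouse was placed on a 1-in. knurled rod rotating at 6 rpm for 1 min. Neurotoxicity meant failure to keep equilibrium in each of three trials.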

Mus musculus [2] = experiment: Anticonvulsant activity against MES-induced seizure in ip dosed C57B/6 mouse by MES test; format: functional; details: C57B/6, ip
How it was run: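 Mice, groups of 10, given a range of intraperitoneal doses until at least three points fell within 10–90% protection. MES was tested 30 min after dosing, with current applied via corneal electrodes for 0.2 s. Protection was defined as abolition of the hind-leg tonic maximal extension.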

Mus musculus [3] = organism: Mus musculus; experiment: Protective index, ratio of TD50 for C57B/6 mouse by rotarod test to ED50 for C57B/6 mouse by MES test; format: functional
Mus musculus [4] = organism: Mus musculus; experiment: Anticonvulsant activity against pentylenetetrazole-induced seizure in C57B/6 mouse; format: functional
How it was run: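 Pentylenetetrazole 85 mg/kg sc, a dose giving 100% convulsions, was given 30 min after test treatment. Latency and duration of convulsions, plus latency and percentage of lethality, were recorded over the following 1 h. ED50 was the dose preventing tonic convulsions in 50% of treated animals.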

Mus musculus [5] = organism: Mus musculus; experiment: Anticonvulsant activity against isoniazid-induced seizure in C57B/6 mouse; format: functional
How it was run: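 Isoniazid was given ip at 250 mg/kg, a dose set by a dose–percent effect curve to convulse 100% of animals. Test compounds were given beforehand. ED50 was the dose protecting 50% of animals from tonic convulsions.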

Mus musculus [6] = organism: Mus musculus; experiment: Anticonvulsant activity against thiosemicarbazide-induced seizure in C57B/6 mouse; format: functional
How it was run: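 Thiosemicarbazide 50 mg/kg ip, a fully convulsant dose, was given 1 h after test treatment. Latency and duration of convulsions, plus lethality latency and percentage, were recorded over 2 h 30 min. ED50 was the dose preventing tonic convulsions in 50% of treated animals.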

Mus musculus [7] = organism: Mus musculus; experiment: Anticonvulsant activity against 3-mercaptopropionic acid-induced seizure in C57B/6 mouse; format: functional
How it was run: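 3-Mercaptopropionic acid 40 mg/kg in saline was injected sc 1 h after test treatment. Convulsion latency and duration, plus lethality latency and percentage, were recorded over 1 h. ED50 was the dose preventing tonic convulsions in 50% of treated animals.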

Mus musculus [8] = experiment: Anticonvulsant activity against strychnine-induced seizure in C57B/6 mouse at 300 mg/kg; format: functional, organism-based; design: dose 300 mg/kg
How it was run: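 Strychnine chlorhydrate in saline (1.2 mg/mL, 1 mL/kg) was given sc as a 100%-convulsant dose after compound pretreatment, with the compound tested at 300 mg/kg. Mice were housed individually and observed for 30 min, recording seizure onset time, number of tonic seizures and lethality.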

Question: For CCc1nncn1-c1ccc(OCc2c(F)cccc2F)cc1, which TD50 at 0.5 h [1] is on record?
Answer: Its TD50 at 0.5 h is 109 mg/kg.

Question: What about the ED50 (Mus musculus [2]) of the same molecule?
Answer: The ED50 was 15.8 mg/kg.

Question: And the “Ratio TD50/ED50” value (Mus musculus [3])?
Answer: The value was 6.9.

Question: Which results are given for CCc1nncn1-c1ccc(OCc2ccc(C)cc2)cc1?
Answer: TD50 at 0.5 h [1]: 101 mg/kg; ED50 (Mus musculus [2]): 25.5 mg/kg; Ratio TD50/ED50 (Mus musculus [3]): 4

Question: Which TD50 at 0.5 h [1] does the source give for CCCCCCCCOc1ccc(-n2cnnc2CC)cc1 here?
Answer: Its TD50 at 0.5 h is 82.2 mg/kg.

Question: And the ED50 (Mus musculus [2])?
Answer: Its ED50 is 8.8 mg/kg.

Question: What about the “Ratio TD50/ED50” value (Mus musculus [3]) of the same molecule?
Answer: Its value is 9.3.

Question: What about the ED50 (Mus musculus [4]) of the same molecule?
Answer: Its ED50 is 26.4 mg/kg.

Question: And the ED50 (Mus musculus [5])?
Answer: Its ED50 is 38.1 mg/kg.

Question: And the ED50 (Mus musculus [6])?
Answer: Its ED50 is 31.7 mg/kg.

Question: And the ED50 (Mus musculus [7])?
Answer: Its ED50 is 22.8 mg/kg.

Question: What about the Activity (Mus musculus [8]) of the same molecule?
Answer: The Activity was “inactive”.

Question: With CCc1nncn1-c1ccc(OCc2ccc(OC)cc2)cc1 as the molecule, how does the TD50 at 0.5 h [1] read?
Answer: The TD50 at 0.5 h was 132 mg/kg.

Question: What about the ED50 (Mus musculus [2]) of the same molecule?
Answer: The ED50 was 15.8 mg/kg.

Question: And the “Ratio TD50/ED50” value (Mus musculus [3])?
Answer: Its value is 8.3.

Question: With CCOc1ccc(-n2cnnc2CC)cc1 as the molecule, how does the ED50 (Mus musculus [2]) read?
Answer: Its ED50 is over 100 mg/kg.

Question: With CCc1nncn1-c1ccc(OCc2c(Cl)cccc2Cl)cc1 as the molecule, how does the TD50 at 0.5 h [1] read?
Answer: Its TD50 at 0.5 h is 132 mg/kg.

Question: And the ED50 (Mus musculus [2])?
Answer: The ED50 was 15.8 mg/kg.

Question: What about the “Ratio TD50/ED50” value (Mus musculus [3]) of the same molecule?
Answer: Its value is 8.3.

Question: For CCc1nncn1-c1ccc(OCc2ccccc2Cl)cc1, which TD50 at 0.5 h [1] is on record?
Answer: Its TD50 at 0.5 h is 76.1 mg/kg.

Question: What about the ED50 (Mus musculus [2]) of the same molecule?
Answer: The ED50 was 13.2 mg/kg.

Question: What about the “Ratio TD50/ED50” value (Mus musculus [3]) of the same molecule?
Answer: Its value is 5.8.

Question: With CCc1nncn1-c1ccc(OCc2ccccc2F)cc1 as the molecule, how does the TD50 at 0.5 h [1] read?
Answer: Its TD50 at 0.5 h is 61.5 mg/kg.

Question: And the ED50 (Mus musculus [2])?
Answer: The ED50 was 21.2 mg/kg.

Question: What about the “Ratio TD50/ED50” value (Mus musculus [3]) of the same molecule?
Answer: The value was 2.9.

Question: With Fc1ccc(COc2ccc3c(c2)CCc2nncn2-3)cc1 as the molecule, how does the TD50 at 0.5 h [1] read?
Answer: Its TD50 at 0.5 h is 54.5 mg/kg.

Question: What about the ED50 (Mus musculus [2]) of the same molecule?
Answer: Its ED50 is 11.8 mg/kg.

Question: And the “Ratio TD50/ED50” value (Mus musculus [3])?
Answer: The value was 4.6.

Question: Which results are given for CCCCCCCOc1ccc(-n2cnnc2CC)cc1?
Answer: TD50 at 0.5 h [1]: 45.6 mg/kg; ED50 (Mus musculus [2]): 8.3 mg/kg; Ratio TD50/ED50 (Mus musculus [3]): 5.5

Question: Which ED50 (Mus musculus [2]) does the source give for CCCOc1ccc(-n2cnnc2CC)cc1 here?
Answer: The ED50 was over 100 mg/kg.

Question: With CCc1nncn1-c1ccc(OCc2ccc3c(c2)OCO3)cc1 as the molecule, how does the TD50 at 0.5 h [1] read?
Answer: The TD50 at 0.5 h was 189 mg/kg.

Question: And the ED50 (Mus musculus [2])?
Answer: The ED50 was 20.1 mg/kg.

Question: And the “Ratio TD50/ED50” value (Mus musculus [3])?
Answer: The value was 9.4.

Question: Which TD50 at 0.5 h [1] does the source give for CCc1nncn1-c1ccc(OCc2ccc(Cl)cc2)cc1 here?
Answer: Its TD50 at 0.5 h is 137 mg/kg.

Question: And the ED50 (Mus musculus [2])?
Answer: The ED50 was 19.7 mg/kg.

Question: And the “Ratio TD50/ED50” value (Mus musculus [3])?
Answer: Its value is 10.4.

Question: With CCc1nncn1-c1ccc(OCc2ccccc2)cc1 as the molecule, how does the TD50 at 0.5 h [1] read?
Answer: Its TD50 at 0.5 h is 102 mg/kg.

Question: What about the ED50 (Mus musculus [2]) of the same molecule?
Answer: Its ED50 is 20.8 mg/kg.

Question: What about the “Ratio TD50/ED50” value (Mus musculus [3]) of the same molecule?
Answer: The value was 4.9.

Question: Which TD50 at 0.5 h [1] does the source give for CCc1nncn1-c1ccc(OCc2ccc(F)cc2)cc1 here?
Answer: The TD50 at 0.5 h was 91.3 mg/kg.

Question: And the ED50 (Mus musculus [2])?
Answer: Its ED50 is 22.8 mg/kg.

Question: And the “Ratio TD50/ED50” value (Mus musculus [3])?
Answer: Its value is 4.

Question: For Cc1ccc(COc2ccc3c(c2)CCc2nncn2-3)cc1, which TD50 at 0.5 h [1] is on record?
Answer: Its TD50 at 0.5 h is 65.8 mg/kg.

Question: And the ED50 (Mus musculus [2])?
Answer: The ED50 was 20.5 mg/kg.

Question: What about the “Ratio TD50/ED50” value (Mus musculus [3]) of the same molecule?
Answer: The value was 3.2.

Question: Which results are given for c1ccc(COc2ccc3c(c2)CCc2nncn2-3)cc1?
Answer: TD50 at 0.5 h [1]: 61.4 mg/kg; ED50 (Mus musculus [2]): 17.3 mg/kg; Ratio TD50/ED50 (Mus musculus [3]): 3.5

Question: Which ED50 (Mus musculus [2]) does the source give for CCCCCCCCCCCCOc1ccc(-n2cnnc2CC)cc1 here?
Answer: The ED50 was over 100 mg/kg.

Question: For CCCCCCOc1ccc2c(c1)CCc1nncn1-2, which TD50 at 0.5 h [1] is on record?
Answer: The TD50 at 0.5 h was 30.3 mg/kg.

Question: And the ED50 (Mus musculus [2])?
Answer: Its ED50 is 13.5 mg/kg.

Question: And the “Ratio TD50/ED50” value (Mus musculus [3])?
Answer: The value was 2.2.

Question: For CCCCOc1ccc(-n2cnnc2CC)cc1, which ED50 (Mus musculus [2]) is on record?
Answer: Its ED50 is over 100 mg/kg.

Question: What does the source list for CCc1nncn1-c1ccc(OCc2cccc(Cl)c2)cc1?
Answer: TD50 at 0.5 h [1]: 110 mg/kg; ED50 (Mus musculus [2]): 27.4 mg/kg; Ratio TD50/ED50 (Mus musculus [3]): 4

Question: With CCc1nncn1-c1ccc(OCc2cccc(F)c2)cc1 as the molecule, how does the TD50 at 0.5 h [1] read?
Answer: Its TD50 at 0.5 h is 91.2 mg/kg.

Question: And the ED50 (Mus musculus [2])?
Answer: The ED50 was 22.8 mg/kg.

Question: What about the “Ratio TD50/ED50” value (Mus musculus [3]) of the same molecule?
Answer: The value was 4.

Question: For CCCCCCOc1ccc(-n2cnnc2CC)cc1, which TD50 at 0.5 h [1] is on record?
Answer: The TD50 at 0.5 h was 62.1 mg/kg.

Question: And the ED50 (Mus musculus [2])?
Answer: Its ED50 is 13.2 mg/kg.

Question: And the “Ratio TD50/ED50” value (Mus musculus [3])?
Answer: The value was 4.7.
